Measurements published in ChEMBL document CHEMBL5120910, “Small-Molecule Gankyrin Inhibition as a Therapeutic Strategy for Breast and Lung Cancer” (J Med Chem, 2022).
Calls of active or inactive are those of the source. The rule behind the calls is not given here.

Tests used:
[1] = system: A549; assay: Antiproliferative activity against human A549 cells assessed as cell growth inhibition measured after 72 hrs by MTT assay; type: functional, cell-based; details: A549, 72 h
Procedure, shortened: (§1)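 Cells seeded at 2.5 × 10^4 cells/well, allowed 24 h before dosing, then exposed to increasing concentrations (0.5% DMSO final) for 72 h at 37 °C, 5% CO2. MTT added at 1 mg/mL final in complete media for 2 h, formazan dissolved in DMSO, absorbance read at 570 nm. 6–8 repeats per treatment; IC50 from concentration–response fit.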

[2] = system: MDA-MB-231; assay: Antiproliferative activity against human MDA-MB-231 cells assessed as cell growth inhibition measured after 72 hrs by MTT assay; type: functional, cell-based; details: MDA-MB-231, 72 h; procedure, shortened: as §1
[3] = Metabolic stability in human liver microsomes assessed as compound remaining preincubated for 10 mins followed by NADPH addition measured after 60 mins by HPLC analysis; type: ADME, Microsome; details: read-out: Stability
[4] = system: MDA-MB-231; assay: Induction of cell cycle arrest in human MDA-MB-231 cells assessed as increase in cell accumulation at G0/G1 phase at 2 uM measured after 72 hrs by propidium iodide staining based flow cytometry analysis; type: functional
Procedure, shortened: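 Cells in 10 cm dishes treated for 72 h (0.1% DMSO final; DMSO-only control). Harvested in cold PBS, fixed in 70% ethanol at −20 °C overnight, stained with PI for 40 min at 37 °C, then analysed by flow/imaging cytometry for G0/G1, S and G2/M fractions. Mean ± SD, n = 3.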

[5] = system: MDA-MB-231; assay: Antitumor activity in human MDA-MB-231 cells cultured as 3D spheroids assessed as fold decrease in spheroid volume at 1 uM measured up to 15 days by inverted microscopic analysis; type: functional; details: time <= 15 day
Procedure, shortened: (§2)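 Spheroids formed from 2000 cells/well in ultra-low attachment U-bottom wells over 3 days, then given a single dose on day 3. Half the media was replenished every 3 days. Transmitted-light images were taken through day 15, and spheroid volume was computed from images and expressed as fold-difference. Mean ± SD, n = 8; unpaired t-test.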

[6] = Cytotoxicity against HEK293 cells assessed as cell growth inhibition measured after 72 hrs by MTT assay; type: toxicity, cell-based; details: human; procedure, shortened: as §1
[7] = system: MDA-MB-231; assay: Inhibition of colony formation in human MDA-MB-231 cells at 2 uM incubated for 48 hrs followed by replacement of fresh media every alternative day measured after 7 days by crystal violet staining based clonogenic assay relative to control; values are per cent of control; details: MDA-MB-231, 216 h
[8] = system: MDA-MB-231; assay: Antitumor activity against human MDA-MB-231 cells tumor spheroids assessed as decrease in live cells by measuring green fluorescence intensity at 1 to 2 uM measured at 15 days by calcein AM staining based fluorescence microscopic analysis; type: functional, cell-based; details: dose 1-2 µM, time 15.0 day
Procedure, shortened: (§3)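 Live/dead staining of 3D spheroids at day 15 after single-dose treatment: media replaced by kit reagent with calcein AM (live, green) and EthD-III (dead, red), 30 min in dark at room temperature, imaged at 4X by fluorescence microscopy. Mean ± SD, n = 4; unpaired Student's t-test.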

[9] = system: MDA-MB-231; assay: Induction of cell cycle arrest in human MDA-MB-231 cells at 2 uM measured after 72 hrs by propidium iodide staining based flow cytometry analysis
[10] = system: MDA-MB-231; assay: Inhibition of gankyrin-proteasome protein-protein interaction in human MDA-MB-231 cells assessed as increase in Rb level at 0.25 to 2 uM measured after 48 hrs by Western blotting analysis; type: cell-based; details: dose 0.25-2 µM
Procedure, shortened: (§4)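 Cells in 10 cm dishes treated with varying concentrations (0.5% DMSO final) or DMSO only for 48 h. Lysed in RIPA with protease/phosphatase inhibitors on ice for 60 min. 15 μg protein resolved under reducing conditions, transferred to PVDF, and probed for p53, phospho-p53 S6/S15, Rb, gankyrin and cyclophilin. Detection by HRP-secondary ECL.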

[11] = system: HuH-6; assay: Inhibition of gankyrin-proteasome protein-protein interaction in human HuH-6 cells assessed as increase in Rb level at 0.12 to 1 uM measured after 48 hrs by Western blotting analysis; type: cell-based; details: dose 0.12-1 µM; procedure, shortened: as §4
[12] = system: HuH-6; assay: Inhibition of gankyrin-proteasome protein-protein interaction in human HuH-6 cells assessed as increase in p53 level at 0.12 to 1 uM measured after 48 hrs by Western blotting analysis; type: cell-based; details: dose 0.12-1 µM; procedure, shortened: as §4
[13] = system: MDA-MB-231; assay: Antitumor activity against human MDA-MB-231 cells tumor spheroids assessed as increase in dead cells by measuring red fluorescence intensity at 1 to 2 uM measured at 15 days by EthD-III staining based fluorescence microscopic analysis; type: functional, cell-based; details: dose 1-2 µM, time 15.0 day; procedure, shortened: as §3
[14] = Antiproliferative activity against human HuH-6 cells assessed as cell growth inhibition measured after 72 hrs by MTT assay; type: functional, cell-based; details: HuH-6, 72 h; procedure, shortened: as §1
[15] = biological target: T1, 26S proteasome non-ATPase regulatory subunit 10 (Homo sapiens) (UniProt O75832); assay: Binding affinity to gankyrin in human MDA-MB-231 cells assessed as decrease in thermal stability at 2 uM incubated for 48 hrs followed by heat treatment at 50 to 65 degreeC by CETSA; type: cell-based
T1 sequence (whole entry): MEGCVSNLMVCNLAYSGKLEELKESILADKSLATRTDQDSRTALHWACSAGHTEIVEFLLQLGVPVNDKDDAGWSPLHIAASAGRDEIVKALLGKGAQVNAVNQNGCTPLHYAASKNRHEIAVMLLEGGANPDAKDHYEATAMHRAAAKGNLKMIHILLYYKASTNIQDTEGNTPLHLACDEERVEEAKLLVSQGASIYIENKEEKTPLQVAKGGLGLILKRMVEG
Procedure, shortened: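 CETSA: cells treated with compound for 48 h, then heated across a temperature range. Soluble gankyrin was detected by western blot and melt curves were constructed. Mean ± SD, n = 3.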

[16] = system: MDA-MB-231; assay: Antitumor activity in human MDA-MB-231 cells cultured as 3D spheroids assessed as fold decrease in spheroid volume at 2 uM measured up to 15 days by inverted microscopic analysis; type: functional; details: time <= 15 day; procedure, shortened: as §2
[17] = biological target: T1, 26S proteasome non-ATPase regulatory subunit 10 (Homo sapiens); assay: Binding affinity to gankyrin (unknown origin) expressed in Escherichia coli BL21 (DE3) expression system assessed as decrease in thermal denaturation at 1.5 uM measured at 5 to 90 degreeC by circular dichroism spectropolarimeter analysis
Procedure, shortened: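 Recombinant His-tagged gankyrin expressed in E. coli BL21(DE3) Codon+RIL (IPTG 1 mM, 25 °C, ~5 h) and purified by Ni2+-IMAC. Thermal denaturation followed by CD at 217 nm over 5–90 °C with compound at 1.5 μM.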

[18] = biological target: T1, 26S proteasome non-ATPase regulatory subunit 10 (Homo sapiens); assay: Binding affinity to gankyrin (unknown origin) assessed as change in melting temperature at 300 uM by SYPRO orange staining based thermal shift assay

| IC50 [1] [µM] | IC50 [2] [µM] | SMILES | other results |
| --- | --- | --- | --- |
| > 100 | 14.2 | COC(=O)c1ccc(-n2cc(CCCOc3ccc(C)cc3)nn2)cc1 | – |
| > 100 | 55.1 | COC(=O)c1ccc(-n2cc(CCCC(=O)Oc3ccc(C)cc3)nn2)cc1 | – |
| 65.1 | 21.5 | COC(=O)c1ccc(-n2cc(CCCc3nnc(-c4ccc(C)cc4)o3)nn2)cc1 | – |
| > 100 | > 100 | Cc1ccc(S(=O)(=O)OCCCc2cn(-c3ccc(C(F)(F)F)cc3)nn2)cc1 | – |
| > 100 | > 100 | COC(=O)c1ccc(-c2nnc(CCCOS(=O)(=O)c3ccc(C)cc3)[nH]2)cc1 | – |
| 19.1 | 2 | O=C(CCCn1cc(-c2ccc(C(F)(F)F)cc2)nn1)Nc1ccc(-c2ccccc2)cc1 | remaining at 1 h [3]: 60%; Activity [4]: Active; fold change (FC) [5]: 2.3; IC50 at 72 h [6]: > 100 µM; growth, % of control at 2 µM [7]: 46.3%; Activity [8]: Active; Activity [9]: Active; Activity [10]: Active; Activity [11]: Active; Activity [12]: Active; Activity [13]: Active; IC50 [14]: 1.1 µM; Activity [15]: Active; fold change (FC) [16]: 3.2; Activity [17]: Active; Activity [18]: Active |
| > 100 | 2.7 | COC(=O)c1ccc(-c2cn(CCCC(=O)Nc3ccc(C)cc3)nn2)cc1 | – |
| 75.7 | 9.7 | COC(=O)c1ccc(-n2cc(CCCC(=O)Nc3ccc(C)cc3)nn2)cc1 | – |
| > 100 | 82.4 | COC(=O)c1ccc(-n2cc(CCCNC(=S)c3ccc(C)cc3)nn2)cc1 | – |
| > 100 | > 100 | COC(=O)c1ccc(-n2cc(CCCOC(=O)c3ccc(C)cc3)nn2)cc1 | – |
| 46.5 | > 100 | COC(=O)c1ccc(-n2cc(CCCNC(=S)Nc3ccc(C)cc3)nn2)cc1 | – |
| 50 | > 100 | COC(=O)c1ccc(-c2cn(CCCC(=S)Nc3ccc(C)cc3)nn2)cc1 | – |
| 42.3 | > 100 | COC(=O)c1ccc(-c2cn(CCCC(=S)Nc3ccc(-c4ccccc4)cc3)nn2)cc1 | – |

| SMILES | IC50 [1] [µM] | IC50 [2] [µM] | other results |
| --- | --- | --- | --- |
| COC(=O)c1ccc(-n2cc(CCCOS(=O)(=O)c3ccc(-c4ccccc4)cc3)nn2)cc1 | 57.3 | > 100 | – |
